In the library only some 2.5% were active in any assay of this set; here they are far more common.
SUMO1-SIM PPI: modulators of human SUMO1-mediated protein-protein interactions. P63165. SUMO1 binding to a labelled peptide, TR-FRET, 1 h. actives 0.33% (n = 360,000). inhibition, % at 20 µM
DNMT1 inh: blocks human DNA methyltransferase DNMT1; P26358; DNMT1 molecular beacon, Hinp1I cleavage, fluorescence; inhibition (reported as % activation of signal), % at 10 µM; actives 0.83% (n = 360,000); AID 588458; in the data active = inhibition above about 50%
MBD2 inh: blocks human MBD2 binding to methylated DNA; actives 0.31% (n = 370,000); Q9UBB5; inhibition, % at 4.4 µM; TR-FRET, MBD2 binding to methylated oligonucleotide; in the data active = inhibition above about 13%
NS3 helicase inh: inhibitors of Hepatitis C virus NS3 helicase | actives 0.56% (n = 290,000) | NS3 helicase DNA unwinding, Cy5 molecular beacon fluorescence | inhibition, % at 10.9 µM | AID 1800;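 active = inhibition above the mean of all tested compounds plus 3 SD, set per campaign, cut at about 35% in these data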;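 note: 0% = DMSO wells and 100% = thioflavine S control wells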
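Compound dosing – single dose, 10.9 µM nominal final, DMSO 0.8% final · System – NS3 helicase fragment of HCV · Buffer or medium – MOPS pH 6.5, MgCl2, DTT, Tween20, BSA · Signal – Cy5 beacon fluorescence read at start and 1 h · Also added – annealed dual-labelled DNA beacon duplex, ATP-started · Schedule – 1 h at 25 °C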
UHRF1 MBD2 ctr: UHRF1 methyl-DNA binding inhibition | Q96T88 | UHRF1 binding to methylated oligo, TR-FRET | inhibition, % at 4.4 µM | actives 0.75% (n = 370,000) | AID 687016; in the data active = inhibition above about 21%;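 note: UHRF1 SRA domain binding a hemimethylated CpG hairpin DNA probe; 0% = median of test compound wells and 100% = reference inhibitor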
DSG3 Ab inh: human desmoglein-3 autoantibody binding inhibition | DSG3-coupled beads, scFv-anti-DSG3-GFP binding, flow cytometry; active compounds read low | binding (percent of control), % at 10 µM | actives 0.48% (n = 310,000);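 active = binding more than 3 SD below its plate's average and above zero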;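 note: hits lower antibody fragment binding to DSG3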
Target sequence (P32926 whole entry, looked up, the tested form may be a part): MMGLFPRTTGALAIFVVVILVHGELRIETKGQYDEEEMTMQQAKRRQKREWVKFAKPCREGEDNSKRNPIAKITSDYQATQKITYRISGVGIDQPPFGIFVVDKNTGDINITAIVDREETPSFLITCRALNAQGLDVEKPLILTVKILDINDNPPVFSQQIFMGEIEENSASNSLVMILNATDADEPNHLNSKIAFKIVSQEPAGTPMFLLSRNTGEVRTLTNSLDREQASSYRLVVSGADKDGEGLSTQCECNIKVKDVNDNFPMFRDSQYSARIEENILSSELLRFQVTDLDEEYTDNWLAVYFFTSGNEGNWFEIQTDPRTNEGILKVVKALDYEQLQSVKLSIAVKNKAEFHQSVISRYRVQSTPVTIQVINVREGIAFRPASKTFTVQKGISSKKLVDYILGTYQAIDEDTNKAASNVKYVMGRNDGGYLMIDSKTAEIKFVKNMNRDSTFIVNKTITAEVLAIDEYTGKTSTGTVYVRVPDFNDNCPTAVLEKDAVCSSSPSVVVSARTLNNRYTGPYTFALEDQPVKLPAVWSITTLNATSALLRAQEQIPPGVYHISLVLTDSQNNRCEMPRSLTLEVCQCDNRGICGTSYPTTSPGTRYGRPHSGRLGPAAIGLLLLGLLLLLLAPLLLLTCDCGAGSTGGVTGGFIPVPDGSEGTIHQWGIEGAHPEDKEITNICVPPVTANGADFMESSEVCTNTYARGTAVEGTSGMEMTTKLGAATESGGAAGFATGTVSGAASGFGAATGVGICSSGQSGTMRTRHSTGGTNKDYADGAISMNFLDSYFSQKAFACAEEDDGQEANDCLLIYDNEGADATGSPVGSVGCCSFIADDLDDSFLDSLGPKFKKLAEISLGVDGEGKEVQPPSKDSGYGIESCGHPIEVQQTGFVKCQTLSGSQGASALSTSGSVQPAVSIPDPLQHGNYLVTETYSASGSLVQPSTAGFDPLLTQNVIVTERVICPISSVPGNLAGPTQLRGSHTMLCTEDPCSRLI
NS3 helicase cf: HCV NS3 helicase inhibition, confirmation assay; shares compounds with NS3 helicase inh; NS3 helicase DNA unwinding, Cy5 molecular beacon fluorescence; inhibition, % at 10.9 µM; actives 31% (n = 1,600); AID 1943;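 active = inhibition above the mean of all tested compounds plus 3 SD, cutoff set per campaign, cut at about 36% in these data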
DNA FID counter: intercalator displacement, NS3 helicase counter-screen; shares compounds with NS3 helicase inh; DNA fluorescent intercalator displacement, fluorescence; inhibition, % at 7.9 µM; actives 4% (n = 1,600);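 note: 0% = vehicle and 100% = reference compound; higher means more displacement of ethidium bromide from the DNA hairpin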
FID counter DR: displaces fluorescent intercalator from DNA, HCV helicase counter-screen; shares compounds with NS3 helicase inh; fluorescent intercalator displacement from DNA, fluorescence; IC50, µM; 120 tested, under 10 active; AID 2172; call rule not given here
An asterisk follows results filed as active. Cut-off read from the data, not from the text of the source, unless noted: active = inhibition above about 37%; inactive = the rest.

Screening O=C(CSc1nc2cc([N+](=O)[O-])ccc2n1-c1ccccc1)NCc1ccc2c(c1)OCO2 returned SUMO1-SIM PPI -2, DNMT1 inh -4, MBD2 inh -6, NS3 helicase inh 40*, UHRF1 MBD2 ctr -5, NS3 helicase cf 28 and DNA FID counter 4.
For COc1cccc(/C=N/NC(=O)c2nnn(-c3nonc3N)c2C(C)C)c1 the results were SUMO1-SIM PPI -13, DNMT1 inh -3, MBD2 inh -6, NS3 helicase inh -16, UHRF1 MBD2 ctr 2 and DSG3 Ab inh 96.
For CC(OC(=O)c1ccc(Cl)c(S(=O)(=O)N2CCCC2)c1)C(=O)NC1CCCCC1C (stereo not drawn) the results were NS3 helicase inh 37*, NS3 helicase cf -14 and DNA FID counter -16.
Screening O=C(COc1ccc(-c2ccccc2)cc1)N/N=C/c1cc(O)ccc1Br returned SUMO1-SIM PPI 4, DNMT1 inh -23, MBD2 inh -5, NS3 helicase inh 37*, UHRF1 MBD2 ctr -3, DSG3 Ab inh 80, NS3 helicase cf -2 and DNA FID counter -19.
Screening CCOC(=O)N1CCN(C(=O)c2ccc3c(c2)N(Cc2cccc(Cl)c2)C(=O)c2ccccc2S3=O)CC1 (stereo not drawn) returned SUMO1-SIM PPI 2, DNMT1 inh 0, MBD2 inh 6, NS3 helicase inh -20, UHRF1 MBD2 ctr 3 and DSG3 Ab inh 102.
COc1ccnc(-n2cccc2C#N)c1C#N was read as SUMO1-SIM PPI -1, DNMT1 inh 1, MBD2 inh -2, NS3 helicase inh -7, UHRF1 MBD2 ctr -1 and DSG3 Ab inh 96.
For CCN(CC)CC#CCOC(c1ccccc1)c1ccccc1 the results were SUMO1-SIM PPI 1, DNMT1 inh 20, MBD2 inh -5, NS3 helicase inh -4, UHRF1 MBD2 ctr -1 and DSG3 Ab inh 101.
For CC(=O)N1CCN(c2ccc(NC(=O)c3ccccc3)cc2)CC1 the results were SUMO1-SIM PPI 3, DNMT1 inh -7, MBD2 inh 2, NS3 helicase inh -5, UHRF1 MBD2 ctr 0 and DSG3 Ab inh 115.
`CCOC(=O)c1c(-c2ccccc2)csc1NC(=O)CSc1nncs1` gave SUMO1-SIM PPI -1, DNMT1 inh -6, MBD2 inh -3, NS3 helicase inh 4, UHRF1 MBD2 ctr 3 and DSG3 Ab inh 101.
Screening C[C@@H]1CN([C@@H](C)CO)C(=O)c2cc(Br)cnc2O[C@H]1CN(C)C(=O)CCN1CCCCC1 returned SUMO1-SIM PPI 3, DNMT1 inh 4, MBD2 inh -1 and UHRF1 MBD2 ctr -2.
CN(C)/C=C1\C(=O)N(c2ccc([N+](=O)[O-])cc2)N=C1c1ccccc1 was read as SUMO1-SIM PPI 10, DNMT1 inh -7, MBD2 inh 1, NS3 helicase inh 40*, UHRF1 MBD2 ctr -2, DSG3 Ab inh 115, NS3 helicase cf 53* and DNA FID counter 10.
O=c1oc2ccc(Cl)cc2cc1-c1nnc(Nc2cccc(C(F)(F)F)c2)s1 was read as SUMO1-SIM PPI 1, DNMT1 inh 7, MBD2 inh -4, NS3 helicase inh 5, UHRF1 MBD2 ctr -2 and DSG3 Ab inh 96.
CCCCC(=O)NNC(=S)NC(=O)CCC was read as SUMO1-SIM PPI 0, DNMT1 inh -3, MBD2 inh 3, NS3 helicase inh 6 and UHRF1 MBD2 ctr 0.
`CCOC(=O)C1CCCN(C(=O)c2cc3c(=O)n(C)c4ccccc4c3n2C)C1` (stereo not drawn) gave SUMO1-SIM PPI 4, DNMT1 inh 0, MBD2 inh -6, NS3 helicase inh 75*, UHRF1 MBD2 ctr -3, DSG3 Ab inh 107, NS3 helicase cf -10 and DNA FID counter -31.
Screening O=C1CC(Nc2ccc(N3CCOCC3)cc2)C(=O)N1C1CCCCC1 (stereo not drawn) returned SUMO1-SIM PPI -6, DNMT1 inh -2, MBD2 inh -6, NS3 helicase inh 38*, UHRF1 MBD2 ctr -1, DSG3 Ab inh 105, NS3 helicase cf -16 and DNA FID counter -4.
`CCOc1cc(/C=C2\C(=N)N3N=C(S(C)(=O)=O)SC3=NC2=O)ccc1OCCOc1cccc(OC)c1` gave SUMO1-SIM PPI 16, DNMT1 inh -13, MBD2 inh 0, NS3 helicase inh -6, UHRF1 MBD2 ctr -2 and DSG3 Ab inh 90.
COCCN(C(=O)CNC(=O)c1ccco1)C(C(=O)NC1CCCCC1)c1cccs1 (stereo not drawn) was read as SUMO1-SIM PPI 1, DNMT1 inh -1, MBD2 inh 7, NS3 helicase inh -1, UHRF1 MBD2 ctr 4 and DSG3 Ab inh 109.
Screening CC(C)CC(=O)C1=C(O)C(=O)N(Cc2ccccc2)C1c1ccccc1 (stereo not drawn) returned SUMO1-SIM PPI -1, DNMT1 inh 2, MBD2 inh 5, NS3 helicase inh 36*, UHRF1 MBD2 ctr -2, DSG3 Ab inh 109, NS3 helicase cf -26 and DNA FID counter -12.
O=C(Nc1ccc(Oc2ccc(Cl)cc2)c(Cl)c1)c1cc(I)cc(I)c1O was read as SUMO1-SIM PPI 4, DNMT1 inh 50, MBD2 inh -3, NS3 helicase inh 47*, UHRF1 MBD2 ctr 2, DSG3 Ab inh 101, NS3 helicase cf 84* and DNA FID counter 33.
Screening Cc1ccc(-c2csc(/C(C#N)=C(\O)CN3CCN(C(=O)c4ccco4)CC3)n2)cc1 returned SUMO1-SIM PPI 20, DNMT1 inh 1, MBD2 inh 0, NS3 helicase inh 37*, UHRF1 MBD2 ctr 1, DSG3 Ab inh 103, NS3 helicase cf 42* and DNA FID counter -14.
Screening CCOC(=O)/C=C(C)\C=C\c1c[nH]c2ccccc12 returned SUMO1-SIM PPI -9, DNMT1 inh -3, MBD2 inh -4, NS3 helicase inh 45*, UHRF1 MBD2 ctr -7, NS3 helicase cf 2 and DNA FID counter 10.
`Cc1ccc(NC(=O)CN2C(=O)S/C(=C\C(=O)Nc3ccc(Cl)cc3)C2=O)cc1` gave SUMO1-SIM PPI -1, DNMT1 inh 17, MBD2 inh 6, NS3 helicase inh 41*, UHRF1 MBD2 ctr -1, DSG3 Ab inh 94, NS3 helicase cf -1 and DNA FID counter 1.
Screening CCC(=O)C1CCCN(C(=O)c2cccc(OC3CCN(S(C)(=O)=O)CC3)c2)C1 (stereo not drawn) returned SUMO1-SIM PPI 3, DNMT1 inh 2, NS3 helicase inh 3 and DSG3 Ab inh 119.
For CCOC(=O)c1ccc(N=Cc2c(O)c3ccccc3oc2=O)cc1 the results were SUMO1-SIM PPI -4, DNMT1 inh -6, MBD2 inh 4, NS3 helicase inh 41*, UHRF1 MBD2 ctr -2, DSG3 Ab inh 95, NS3 helicase cf -15 and DNA FID counter -3.

Assay outcomes as filed in PubChem BioAssay.
